The source made the active and inactive calls. No cut-off for these calls is given here.
Experiments:
[1] = Lipophilicity index, Log K of the compound at 1 mM by RP-HPLC method; type: physicochemical; settings: 1000 µM
[2] = target: T1, Amine oxidase [flavin-containing] B (Homo sapiens, UniProt P27338); experiment: Inhibition of human recombinant MAOB expressed in microsomes of baculovirus-infected insect cell using kynuramine as substrate preincubated for 20 mins followed by protein addition measured after 30 mins by fluorescence assay
T1 sequence (P27338 whole entry): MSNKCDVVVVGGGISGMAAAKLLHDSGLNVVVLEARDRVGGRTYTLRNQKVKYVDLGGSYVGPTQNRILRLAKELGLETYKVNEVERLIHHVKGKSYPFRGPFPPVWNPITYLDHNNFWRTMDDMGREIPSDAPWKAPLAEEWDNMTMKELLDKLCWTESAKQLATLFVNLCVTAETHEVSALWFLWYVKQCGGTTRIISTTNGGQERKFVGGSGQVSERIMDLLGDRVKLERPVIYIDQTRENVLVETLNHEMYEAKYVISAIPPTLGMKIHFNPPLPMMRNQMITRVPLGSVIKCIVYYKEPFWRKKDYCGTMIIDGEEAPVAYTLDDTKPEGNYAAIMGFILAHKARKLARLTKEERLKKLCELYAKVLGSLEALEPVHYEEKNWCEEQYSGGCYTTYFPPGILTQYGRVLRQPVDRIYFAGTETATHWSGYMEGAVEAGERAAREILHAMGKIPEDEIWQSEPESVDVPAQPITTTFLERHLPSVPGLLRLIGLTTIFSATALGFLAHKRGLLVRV

[3] = target: T2, Amine oxidase [flavin-containing] A (Homo sapiens, UniProt P21397); experiment: Inhibition of human recombinant MAOA expressed in microsomes of baculovirus-infected insect cell using kynuramine as substrate preincubated for 20 mins followed by protein addition measured after 30 mins by fluorescence assay
T2 sequence (P21397 whole entry): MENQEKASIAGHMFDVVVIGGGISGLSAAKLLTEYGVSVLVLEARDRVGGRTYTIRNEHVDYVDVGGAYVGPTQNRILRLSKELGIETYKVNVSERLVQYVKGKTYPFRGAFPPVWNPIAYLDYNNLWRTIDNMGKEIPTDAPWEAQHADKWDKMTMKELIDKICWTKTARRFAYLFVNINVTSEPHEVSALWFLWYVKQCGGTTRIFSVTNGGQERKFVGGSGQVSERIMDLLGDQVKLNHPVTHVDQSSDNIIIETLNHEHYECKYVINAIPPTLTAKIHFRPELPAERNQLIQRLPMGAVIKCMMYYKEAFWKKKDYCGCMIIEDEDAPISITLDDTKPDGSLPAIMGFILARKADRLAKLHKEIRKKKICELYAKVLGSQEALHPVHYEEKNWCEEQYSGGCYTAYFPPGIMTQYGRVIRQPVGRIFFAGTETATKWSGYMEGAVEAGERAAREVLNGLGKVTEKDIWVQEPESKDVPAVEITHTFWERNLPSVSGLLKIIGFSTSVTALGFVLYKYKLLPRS
Method in brief: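 Recombinant human MAO A (baculovirus-infected insect cell microsomes) with kynuramine substrate; inhibitor preincubated 20 min at 37 °C, enzyme then added and incubated 30 min more. Fluorescence at ex/em 320/400 nm. Triplicates, three independent experiments.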

Acetylcholinesterase = Acetylcholinesterase (Electrophorus electricus, UniProt O42275); experiment: Inhibition of electric eel AChE using acetylthiocholine iodide as substrate preincubated for 20 mins followed by substrate addition measured for 5 mins by spectrophotometric Ellman's method
[4] = target: Cholinesterase (Equus caballus) (UniProt P81908); experiment: Inhibition of equine serum BChE at 10 uM using butyrylthiocholine iodide as substrate preincubated for 20 mins followed by substrate addition measured for 5 mins by spectrophotometric Ellman's method relative to control
Method in brief: (§1)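 BChE from equine serum (13 U/mg), Ellman spectrophotometric method run in 96-well format. Seven inhibitor concentrations, 10^-4 to 10^-10 M, each in triplicate. IC50 from non-linear regression of response against log(concentration). […] Mean of three independent experiments.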

Homo sapiens = organism: Homo sapiens; experiment: Selectivity index, ratio of IC50 for human recombinant MAOA to IC50 for human recombinant MAOB
SH-SY5Y [5] = experiment: Neuroprotective activity against oligomycin-A-induced oxidative injury in human SH-SY5Y cells assessed as increase in cell viability at 1 uM after 24 hrs by MTT assay; type: functional, cell-based
Method in brief: (§2)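 SH-SY5Y cells incubated 24 h with compound at 1 or 10 µM together with H2O2 300 µM, oligomycin-A 10 µM or rotenone 20 µM. Viability by MTT, as % of cells given neither insult nor compound. Triplicates, three repeats; mean ± SD; two-way ANOVA with Bonferroni post hoc test.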

Cholinesterase = Cholinesterase (Equus caballus, UniProt P81908); experiment: Inhibition of equine serum BChE using butyrylthiocholine iodide as substrate preincubated for 20 mins followed by substrate addition measured for 5 mins by spectrophotometric Ellman's method; method in brief: as §1
SH-SY5Y [6] = experiment: Neuroprotective activity against oligomycin-A-induced oxidative injury in human SH-SY5Y cells assessed as increase in cell viability at 10 uM after 24 hrs by MTT assay; type: functional, cell-based; method in brief: as §2
[7] = Kinetic aqueous solubility of the compound in Tris-HCl buffer at pH 7.4 by turbidimetric method; type: physicochemical; settings: buffer
Method in brief: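 DMSO stocks added in portions to 50 mM Tris-HCl pH 7.4 at room temperature. Light scattering read as UV absorbance increase at 580–780 nm; solubility from a bilinear fit of absorbance versus µL DMSO. Reported as logS (mol/L), mean ± SEM of three independent assays.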

SH-SY5Y [8] = experiment: Neuroprotective activity against H2O2-induced oxidative injury in human SH-SY5Y cells assessed as increase in cell viability at 1 to 10 uM after 24 hrs by MTT assay; type: functional, cell-based; method in brief: as §2
SH-SY5Y [9] = experiment: Neuroprotective activity against rotenone-induced oxidative injury in human SH-SY5Y cells assessed as increase in cell viability at 1 uM after 24 hrs by MTT assay; type: functional, cell-based; method in brief: as §2
SH-SY5Y [10] = experiment: Cytotoxicity against human SH-SY5Y cells assessed as inhibition of cell growth after 24 hrs by MTT assay; type: cell-based
Method in brief: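 SH-SY5Y cells exposed 24 h at 37 °C to 0.1, 1, 5, 10 and 50 µM; viability read by MTT at 570 nm versus untreated cells. […] Means ± SD, n = 3.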

SH-SY5Y [11] = experiment: Neuroprotective activity against rotenone-induced oxidative injury in human SH-SY5Y cells assessed as increase in cell viability at 10 uM after 24 hrs by MTT assay; type: functional, cell-based; method in brief: as §2

Chain of Acetylcholinesterase (O42275 whole entry): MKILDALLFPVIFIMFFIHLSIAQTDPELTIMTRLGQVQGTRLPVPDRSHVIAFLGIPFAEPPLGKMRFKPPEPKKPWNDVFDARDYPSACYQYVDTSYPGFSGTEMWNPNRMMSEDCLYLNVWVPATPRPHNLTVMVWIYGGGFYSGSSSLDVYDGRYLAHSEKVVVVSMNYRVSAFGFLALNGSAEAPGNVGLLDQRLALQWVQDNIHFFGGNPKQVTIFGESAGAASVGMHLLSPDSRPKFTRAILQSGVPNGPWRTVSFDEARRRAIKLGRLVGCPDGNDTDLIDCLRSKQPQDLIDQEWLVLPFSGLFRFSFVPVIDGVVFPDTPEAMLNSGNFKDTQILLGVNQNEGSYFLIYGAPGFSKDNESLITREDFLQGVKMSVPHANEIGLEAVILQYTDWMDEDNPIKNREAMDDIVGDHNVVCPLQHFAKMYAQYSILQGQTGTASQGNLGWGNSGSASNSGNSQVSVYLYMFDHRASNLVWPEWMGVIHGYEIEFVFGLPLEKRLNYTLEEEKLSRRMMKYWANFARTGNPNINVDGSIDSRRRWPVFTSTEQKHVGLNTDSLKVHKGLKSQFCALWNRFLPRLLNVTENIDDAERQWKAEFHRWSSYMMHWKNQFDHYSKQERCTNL
Chain of Cholinesterase (P81908 whole entry): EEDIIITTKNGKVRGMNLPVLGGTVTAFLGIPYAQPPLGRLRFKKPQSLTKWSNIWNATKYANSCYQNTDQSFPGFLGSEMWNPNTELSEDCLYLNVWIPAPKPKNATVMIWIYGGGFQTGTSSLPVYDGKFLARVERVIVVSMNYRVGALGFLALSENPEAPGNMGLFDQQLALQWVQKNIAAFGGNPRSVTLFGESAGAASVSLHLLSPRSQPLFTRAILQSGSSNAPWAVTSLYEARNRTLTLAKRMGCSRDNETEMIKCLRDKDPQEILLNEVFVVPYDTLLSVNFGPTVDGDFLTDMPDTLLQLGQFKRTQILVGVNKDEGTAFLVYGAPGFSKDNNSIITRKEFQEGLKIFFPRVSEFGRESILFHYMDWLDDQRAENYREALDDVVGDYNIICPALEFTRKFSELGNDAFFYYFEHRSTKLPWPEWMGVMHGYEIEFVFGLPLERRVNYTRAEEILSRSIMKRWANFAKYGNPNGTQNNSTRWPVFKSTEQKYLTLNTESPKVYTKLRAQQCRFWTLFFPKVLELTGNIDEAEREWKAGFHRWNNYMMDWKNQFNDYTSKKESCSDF
Chain of Cholinesterase (Equus caballus) (P81908 whole entry): as above

SMILES | IC50 [2] [nM] | IC50 [3] [nM] | IC50 (Acetylcholinesterase) [nM] | inhibition [4] [%] | IC50 (Cholinesterase) [nM] | also measured
CN(Cc1ccccc1)Cc1ccc(COc2ccc3c(CO)cc(=O)oc3c2)cc1 | – | – | – | – | – | log K [1]: 1.87
Cc1c(C)c2ccc(OC3CCN(C)CC3)cc2oc1=O | 274 | 11700 | 1300 | 11 | – | –
Cc1c(C)c2ccc(OCC3CCN(C)CC3)cc2oc1=O | 297 | 16600 | 680 | 14 | – | –
Cc1c(C)c2ccc(OC3CCN(Cc4ccc(Cl)cc4)CC3)cc2oc1=O | 876 | 1590 | 1550 | 29 | – | Ratio IC50 (Homo sapiens): 2
CCCCN1CCC(Oc2ccc3c(C)c(C)c(=O)oc3c2)CC1 | 1410 | 23900 | 990 | 35 | – | –
Cc1c(C)c2ccc(OC3CCN(Cc4cccc(Cl)c4)CC3)cc2oc1=O | 285 | 870 | 1080 | 28 | – | –
Cc1c(C)c2ccc(OCC3CCN(Cc4ccccc4)CC3)cc2oc1=O.Cl | 105 | 2410 | 1660 | – | 4720 | log K [1]: 1.98; Activity (SH-SY5Y [5]): inactive; Activity (SH-SY5Y [6]): inactive; log(Kinetic_solubility) [7]: -4.25
Cc1c(C)c2ccc(OC3CCN(CCc4ccccc4)CC3)cc2oc1=O | 2490 | 12400 | 1650 | – | 1770 | –
Cc1c(C)c2ccc(OC3CCN(Cc4ccc(C#N)cc4)CC3)cc2oc1=O | 656 | 1290 | 970 | 48 | – | Ratio IC50 (Homo sapiens): 2
Cc1c(C)c2ccc(OCCCN3CCc4ccccc4C3)cc2oc1=O | 298 | 2680 | 1220 | – | 950 | –
Cc1c(C)c2ccc(OCC3CCN(Cc4cccc(Cl)c4)CC3)cc2oc1=O | 89 | 700 | 1030 | – | 6070 | Activity (SH-SY5Y [5]): inactive
Cc1c(C)c2ccc(OCCCCN3CCc4ccccc4C3)cc2oc1=O | 612 | 2240 | 1150 | – | 2610 | –
Cc1c(C)c2ccc(OC3CCN(CC(=O)c4ccccc4)CC3)cc2oc1=O | 114 | 1960 | 3780 | 45 | – | –
Cc1c(C)c2ccc(OC3CCN(Cc4ccccc4)CC3)cc2oc1=O | 445 | 3590 | 780 | – | 9570 | –
Cc1c(C)c2ccc(OCC3CCN(Cc4ccc(C#N)cc4)CC3)cc2oc1=O | 549 | 10100 | 1810 | 27 | – | –
Cc1c(C)c2ccc(OCC3CCCN(Cc4ccc(F)cc4)C3)cc2oc1=O (racemic) | 163 | 1110 | 1460 | – | 3690 | Activity (SH-SY5Y [8]): Active; Activity (SH-SY5Y [9]): Active
Cc1c(C)c2ccc(OCC3CCCN(Cc4ccc(Cl)cc4)C3)cc2oc1=O (racemic) | 50 | 822 | 2890 | – | 5900 | –
Cc1c(C)c2ccc(OCC3CCCN(Cc4cccc(Cl)c4)C3)cc2oc1=O (racemic) | 36 | 980 | 1170 | – | 4690 | Activity (SH-SY5Y [8]): Active; Activity (SH-SY5Y [6]): inactive; IC50 (SH-SY5Y [10]): 13000 nM
Cc1c(C)c2ccc(OCC3CCCN(Cc4ccc(C#N)cc4)C3)cc2oc1=O (racemic) | 34 | 4510 | 2800 | 36 | – | Ratio IC50 (Homo sapiens): 133
Cc1c(C)c2ccc(OCC3CCCN(Cc4ccc(S(C)(=O)=O)cc4)C3)cc2oc1=O (racemic) | 113 | 210 | 850 | 10 | – | –
COc1ccc(CN2CCCC(COc3ccc4c(C)c(C)c(=O)oc4c3)C2)cc1OC (racemic) | 90 | 1720 | 2210 | – | 6040 | Activity (SH-SY5Y [5]): inactive; Activity (SH-SY5Y [6]): inactive; IC50 (SH-SY5Y [10]): 10000 nM
Cc1c(C)c2ccc(OCC3CCCN(Cc4cccc(Br)c4)C3)cc2oc1=O (racemic) | – | – | – | 30 | – | Activity (SH-SY5Y [8]): Active; Activity (SH-SY5Y [9]): Active; Activity (SH-SY5Y [5]): Active; Activity (SH-SY5Y [6]): Active; Activity (SH-SY5Y [11]): Active
Cc1c(C)c2ccc(OCC3CCCN(Cc4ccccc4)C3)cc2oc1=O (racemic) | – | – | – | – | – | Activity (SH-SY5Y [8]): Active; Activity (SH-SY5Y [9]): Active; Activity (SH-SY5Y [5]): Active; Activity (SH-SY5Y [6]): Active; Activity (SH-SY5Y [11]): Active
Cc1c(C)c2ccc(OCC3CCCN(Cc4cccc(Br)c4)C3)cc2oc1=O (single isomer, unassigned; (+)) [listing 1 of 2 here] | 26 | 540 | 3230 | – | – | –
Cc1c(C)c2ccc(OCC3CCCN(Cc4cccc(Br)c4)C3)cc2oc1=O (single isomer, unassigned; (+)) [listing 2 of 2 here] | – | – | – | 36 | – | Ratio IC50 (Homo sapiens): 21
Cc1c(C)c2ccc(OCC3CCCN(Cc4cccc(Br)c4)C3)cc2oc1=O (single isomer, unassigned; (-)) [listing 1 of 2 here] | 196 | 1110 | 1720 | – | – | –
Cc1c(C)c2ccc(OCC3CCCN(Cc4ccccc4)C3)cc2oc1=O (single isomer, unassigned; (-)) | – | 2300 | 780 | – | 8080 | –
Cc1c(C)c2ccc(OCC3CCCN(Cc4cccc(Br)c4)C3)cc2oc1=O (single isomer, unassigned; (-)) [listing 2 of 2 here] | – | – | – | 26 | – | –
Cc1c(C)c2ccc(OCC3CCCN(Cc4ccccc4)C3)cc2oc1=O (stereo in doubt; (+)-5b) | – | 3840 | 1800 | – | 2910 | –

— ChEMBL document CHEMBL4425129, “Exploring Basic Tail Modifications of Coumarin-Based Dual Acetylcholinesterase-Monoamine Oxidase B Inhibitors: Identification of Water-Soluble, Brain-Permeant Neuroprotective Multitarget Agents” (J Med Chem, 2016)
